Screening data from PubChem BioAssay.
UPR CHOP act = activators of apoptotic arm of unfolded protein response (CHOP); CHO-CHOP luciferase reporter, UPR activation, luminescence; percent of tunicamycin response over DMSO baseline; activation, % at 10 µM; actives 0.34% (n = 330,000); AID 449763;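 active means at 10 µM dose, activation of 40% or more, normalized to positive control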;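 further: 100% = tunicamycin at 10 µg/mL and 0% = DMSO alone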
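measured by = luciferase luminescence | assay system = CHO-CHOP cells, stable luciferase reporter of PERK-eIF2a-CHOP signalling | amount = 500 reporter cells seeded per well | timing = 6 h compound exposure at 37 °C after overnight seeding | controls = positive tunicamycin 10 µg/mL, negative DMSO alone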
XBP1 UPR activ = adaptive UPR (XBP1) activation. activation, % at 20 µM. actives 0.33% (n = 330,000). CHO-XBP1 luciferase reporter, IRE1-XBP1 UPR activation, luminescence; percent of tunicamycin response, DMSO as zero;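 active means versus positive control, 20 µM dose yields 30% or more activation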;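 further: 100% = tunicamycin at 10 µg/mL and 0% = DMSO only wells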
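assay system = CHO-XBP1 luciferase reporter cells | amount = 1000 cells/well | buffer or medium = F12 plus 10% FBS | compound dosing = single point, 20 µM final compound, 1% DMSO | incubation = 16-18 h cell attachment at 37 °C, then 6 h compound exposure | detection = Steady-Glo luminescence read | controls = tunicamycin 10 µg/mL and vehicle-only wells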
CHOP inhibitor = CHOP inhibition in unfolded protein response; inhibition, % at 10 µM; CHO-K1 CHOP-promoter luciferase, tunicamycin-induced, 15-18 h; actives 3.8% (n = 220,000);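 active means compounds that reduced the stress-induced luciferase reporter signal by more than about 70% of percent inhibition, limit read from the data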;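 further: 0% = tunicamycin plus vehicle and 100% = wells without tunicamycin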
A1 inh = inhibitors of the anti-apoptotic protein A1, read as caspase activation; MEF A1-2A-BIM cells, Caspase-Glo 3/7 luminescence, 3 h; percent of clofoctol response, vehicle zero; caspase activation, % (no concentration beside the values); actives 0.066% (n = 330,000);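 active means over half of replicate activation scores above 10%, or exactly half above 10 with the replicate mean above 10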
Active calls of the source: *; · = no result shown. Only a selection was taken, and hits are over-represented in it overall.

SMILES | UPR CHOP act | XBP1 UPR activ | CHOP inhibitor | A1 inh
O=C(COc1ncnc2ccccc12)Nc1cc(S(=O)(=O)N2CCOCC2)ccc1Cl | -1 | 1 | -5 | 0
CCOC(=O)C1CCCN(c2nc3ccccc3nc2C(C#N)C(=O)NCc2ccccc2)C1 (stereo not drawn) | -1 | -4 | 74* | 1
CC1Cc2ccccc2N1C(=O)CSc1nnc(Cn2nnc3ccccc32)n1C (stereo not drawn) | 1 | -2 | 72* | 0
CCCCCc1cc(=O)oc2c(C(CCN3CCCCC3)c3ccc4c(c3)OCO4)c(OC)cc(OC)c12 (stereo not drawn) | 8 | 3 | 88* | 0
O=C(c1ccccc1NS(=O)(=O)c1ccc(F)cc1)N1CCc2ccccc21 | 1 | -1 | 16 | 1
O=C(Oc1ccccc1)c1cccc2cccnc12 | 5 | 3 | 23 | 0
N/C(=N\OC(=O)COc1ccccc1Cl)c1ccc(Cl)cc1 | 1 | -1 | 65 | 0
CCOC(=O)c1c(CSc2ccc(C)cc2)oc2ccc(O)cc12 | 1 | 4 | 107* | 1
CCOC(=O)C1CCCCN1C(=O)CCc1c(C)nc2cc(-c3ccccc3)nn2c1C (stereo not drawn) | -4 | -5 | 73* | 0
O=C(O)CCN1C(=O)/C(=C\c2ccc(-c3nc4ccccc4s3)o2)SC1=S | 3 | 5 | 74* | 1
O=c1c2ccccc2sn1-c1ccc(S(=O)(=O)N2CCCC2)cc1 | 9 | -1 | 87* | -5
Cc1cc(C(=O)CS(=O)(=O)c2ccc(F)cc2)cc(C)c1O | 3 | -1 | · | -1
CCOc1cc(C)nc(N2CCCC(C(=O)NCc3ccccc3F)C2)n1 (stereo not drawn) | -2 | 2 | 71* | 0
NC(=O)C1CC(=O)N(c2ccc(OCc3ccc(F)cc3)cc2)C1 (stereo not drawn) | 4 | 1 | · | -2
Clc1ccc(-c2noc(CSc3nnc(Cc4cccs4)n3-c3ccccc3)n2)cc1 | 0 | -2 | 81* | 1
O=C(COc1ccccc1[N+](=O)[O-])Nc1ccc(NC(=O)c2cc3ccccc3o2)cc1 | 0 | 13 | 70 | 7.5*
Cc1nn(-c2ccccc2)c(C)c1/C=N/n1c(-c2ccncc2)n[nH]c1=S | 1 | 2 | 5 | 1
CCCn1c(CN(C)Cc2ccccc2)nc2c1c(=O)n(C)c(=O)n2C | 0 | 1 | 25 | 1
COc1cccc(/C=N/Nc2snc(SC)c2C#N)c1 | 4 | 2 | 81* | 0
Cc1cc(C)nc(-n2nc(C)cc2NC(=O)c2cccc(S(=O)(=O)N3CCCCC3)c2)n1 | · | · | 107* | ·
CCCOc1ccc(C(=O)NNC(=O)c2cccc(S(=O)(=O)N3CCN(C(C)=O)CC3)c2)cc1OC | 2 | -4 | · | 0
CCN1C(=O)[C@@H]2Cc3c([nH]c4ccccc34)C(c3cc(OC)c(OC)c(OC)c3)N2C1=S (stereo partly drawn) | 0 | -4 | · | 2
O=Cc1[nH]c2ccccc2c1N(C(=O)CCl)c1ccccc1 | · | · | 87* | ·
CCCCCCOc1ccc(N2C(=O)CC(S/C(N)=N/N=C(\C)c3cccs3)C2=O)cc1 (stereo not drawn) | -1 | 0 | 88* | 0
CC(C)=CC(=O)OCC(=O)Nc1ccc(Cl)cn1 | -2 | 3 | 75* | 0
SMILES | UPR CHOP act | XBP1 UPR activ | CHOP inhibitor | A1 inh
CC(=O)N1CCN(CC(=O)Nc2cc(S(=O)(=O)N3CCCCC3)ccc2C)CC1 | -2 | 2 | · | 0
C/C(CC(=O)Nc1cc(Cl)ccc1C)=N\NC(N)=O | -1 | -1 | 4 | 0
Cc1cccc(-c2c3c(=O)n(C)c(=O)n(C)c3cn2C(C)C)c1 | 0 | 5 | 23 | 0
CC1Cc2ccccc2N1C(=O)COC(=O)c1ccc(N(C)C)cc1 (stereo not drawn) | 1 | 3 | · | 0
Cc1cc(Cl)ccc1OCC(=O)NCCOc1nc(N2CCCCC2)nc(N2CCOCC2)n1 | -1 | -2 | 89* | ·
NC(=S)N=Nc1c(O)[nH]c2ccccc12 | 3 | -2 | 4 | 0
Cc1nc2ccccn2c1C(=O)/C=C/c1cccc([N+](=O)[O-])c1 | 116* | 6 | -137 | 0
CC(C)C(=O)N=c1sc2cc(F)cc(F)c2n1C | -1 | 3 | 85* | 0
COc1ccc(C2=C(C)CC(C)(C)NC2=O)cc1OC | -1 | -4 | 18 | 0
COc1ccc(NC(=O)c2c(NC(=O)CNCc3ccco3)sc3c2CCC3)c(OC)c1 | 1 | -3 | 71* | 0
Nc1nnnn1/N=C/c1cccc(Oc2ccccc2)c1 | 0 | 8 | -24 | 0
COc1ccc(CCNC(=O)c2ccc3c(c2)N(Cc2ccc(F)cc2)CCS3)cc1OC | -1 | -6 | · | 0
Cc1oc(C(C)(C)C)cc1C(=O)N1CCN(c2ccc(C(F)(F)F)cn2)CC1 | 1 | 0 | 5 | 0
Cc1cccc(N2CCN(CC(=O)Nc3ccccc3[N+](=O)[O-])CC2)c1C | 2 | 0 | 77* | -1
CCn1c(=O)c(C(=O)NC(C)C)c(O)c2ccccc21 | 0 | -1 | 72* | 0
Cc1ccc2nc(N3C(=O)C(O)=C(C(=O)c4ccco4)C3c3cccs3)sc2c1 (stereo not drawn) | 3 | 3 | 94* | -5
CC1(C)OC(=O)C(=Cc2ccc(-c3ccc(S(N)(=O)=O)cc3)o2)C(=O)O1 | 0 | 1 | 100* | 6.1*
CCOC(=O)c1cccc(NC(=O)/C=C/c2cccc([N+](=O)[O-])c2)c1 | 2 | 4 | 84* | 1
CC(C)c1ccc(/C=N/NC(=O)c2nnn(-c3nonc3N)c2CSC2=NCCS2)cc1 | 4 | 1 | 74* | 0
CCCN(CC(=O)Nc1cc(Cl)ccc1Cl)C(=O)/C=C/c1cc(OC)ccc1OC | -2 | -3 | · | 0
CCOC(=O)c1ccc(N/C=C/C(=O)c2ccc(OC)c(OC)c2)cc1 | 0 | 4 | 62 | -1
COc1ccc(NS(=O)(=O)c2cc(NS(=O)(=O)c3cccs3)ccc2C)cc1 | 1 | 0 | · | ·
CCNc1nc(NC(C)C)nc(N(C#N)Cc2ccccc2)n1 | -1 | 5 | 41 | 0
O=C(NC1CCCCC1)C(c1cccs1)N(C(=O)Cc1c[nH]c2ccccc12)c1ccc(F)cc1 (stereo not drawn) | -1 | 6 | 91* | 0
COC(=O)C(Cc1ccccc1)NC(=O)COc1ccc(C(C)(C)C)cc1 (stereo not drawn) | -2 | 0 | 93* | -1
SMILES | UPR CHOP act | XBP1 UPR activ | CHOP inhibitor | A1 inh
O=C1C=C(NCCOC23CC4CC(CC(C4)C2)C3)C2(CCCCC2)O1 | 3 | -3 | 47 | 0
Cc1nc2c(cnn2-c2ccccc2Cl)c(=O)n1-c1ccc(N2CCC(C)CC2)cc1 | 2 | -1 | 77* | 1
CCOC(=O)C1=C(CSc2nc3ccccc3s2)NC(=O)NC1c1ccc(OC)cc1 (stereo not drawn) | -4 | -4 | 84* | 1
Cc1cccc(OCC(=O)Nc2ccc3c(C)cc(=O)oc3c2)c1 | 0 | 0 | 92* | 0
O=C(CCCc1ccccc1)c1ccc2c(c1)OCCO2 | -9 | -9 | 89* | -6
CCOC(=O)/C(C#N)=C/C1=C(N2CCOCC2)C(C)(C)OCC1 | 0 | 1 | 10 | 0
O=C(Nc1cccc(S(=O)(=O)N2CCOCC2)c1)c1cn(-c2ccccc2)nc1-c1ccc(F)cc1 | 8 | -1 | 72* | 0
Fc1ccccc1/C=N/Nc1nc(-c2ccccn2)nc2ccccc12 | 168* | 5 | 54 | 0
